Laboratory results taken from PMC9998351 (Steroids, 2023).
Several values for one entry are separate records, joined by “and”; a condition that tells them apart may be missing. Equal entries are not always repeated. Entries after “also recorded” stand apart in the source; their conditions may differ.

Assays:
[1] = Oral pharmacokinetics and bioavailability in rats; type: in vivo; details: for Vd/F: Vz/F; for AUC(0-t): AUClast; for AUC(0-inf): AUCinf; for half-life: T1/2, male rats
In short: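 Sprague Dawley rats (8–12 wk, 3/sex/group, catheterised jugular vein) got one oral gavage dose of 10 or 50 mg/kg. Dose was a solution in cremophor:ethanol:saline (1:1:8), pH 4.0, at 10 ml/kg. EDTA plasma was collected at 5, 15, 30 min, 1, 2, 4, 6 and 24 h, precipitated with acetonitrile, and quantified by LC-MS/MS against abiraterone internal standard. Noncompartmental parameters; bioavailability from oral AUClast versus IV.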

Acute toxicity [2] = type: in vivo, mice; details: male, Nude, mouse, in vivo, ip
male Nude mice [3] = assay: Acute toxicity; type: in vivo; details: male nude mice
[4] = Chronic dosing toxicity in male nude mice; type: in vivo; details: male, Nude, mouse, in vivo, ip
male Nude mice [5] = assay: Chronic dosing toxicity in male nude mice; type: in vivo; details: male nude mice
Acute toxicity [6] = type: in vivo, mice; details: male, CD-1, mouse, in vivo, po
male CD-1 mice = assay: Acute toxicity; type: in vivo; details: male CD-1 mice
[7] = system: CRPC CWR22Rv1 xenograft tumors; details: ref [26], cited from earlier work
[8] = male rats, 10 mg/kg PO, GeoMean
[9] = male rats, 10 mg/kg PO, individual rat, listed as VNPP433-3β, 10 mg/kg
[10] = male rats, 50 mg/kg PO, GeoMean
[11] = male rats, 50 mg/kg PO, individual rat, listed as VNPP433-3β, 50 mg/kg
[12] = male, Sprague Dawley, rat, plasma, po, 10 mg/kg, male rats, 10 mg/kg PO, GeoMean
[13] = male, Sprague Dawley, rat, plasma, po, 10 mg/kg, male rats, 10 mg/kg PO, individual rat
[14] = male, Sprague Dawley, rat, plasma, po, 50 mg/kg, male rats, 50 mg/kg PO, GeoMean
[15] = male, Sprague Dawley, rat, plasma, po, 50 mg/kg, male rats, 50 mg/kg PO, individual rat

C[C@]12CC[C@H](n3ccnc3)CC1=CC[C@@H]1[C@@H]2CC[C@]2(C)C(n3cnc4ccccc43)=CC[C@@H]12 [Compound 2, 3β-(1H-imidazole-1-yl)-17-(1H-benzimidazole-1-yl)-androsta-5,16-diene]
Cmax ([1]; female, Sprague Dawley, rat, plasma, po, 10 mg/kg, Cmax, female rats, 10 mg/kg PO, GeoMean): 594 ng/mL
Cmax ([1]; female, Sprague Dawley, rat, plasma, po, 10 mg/kg, Cmax, female rats, 10 mg/kg PO, individual rat): 755 ng/mL
Tmax ([1]; female, Sprague Dawley, rat, plasma, po, 10 mg/kg, Tmax, female rats, 10 mg/kg PO, GeoMean): 6 h
Tmax ([1]; female, Sprague Dawley, rat, plasma, po, 10 mg/kg, Tmax, female rats, 10 mg/kg PO, individual rat): 6 h
Vd/F ([1]; female, Sprague Dawley, rat, plasma, po, 10 mg/kg, female rats, 10 mg/kg PO, GeoMean): 16.3 L/kg
Vd/F ([1]; female, Sprague Dawley, rat, plasma, po, 10 mg/kg, female rats, 10 mg/kg PO, individual rat): 12.7 L/kg
AUC(0-t) ([1]; female, Sprague Dawley, rat, plasma, po, 50 mg/kg, female rats, 50 mg/kg PO, GeoMean): 80000 ng·h/mL
AUC(0-t) ([1]; female, Sprague Dawley, rat, plasma, po, 50 mg/kg, female rats, 50 mg/kg PO, individual rat): 76800 ng·h/mL
Cmax ([1]; female, Sprague Dawley, rat, plasma, po, 50 mg/kg, Cmax, female rats, 50 mg/kg PO, GeoMean): 4500 ng/mL
Cmax ([1]; female, Sprague Dawley, rat, plasma, po, 50 mg/kg, Cmax, female rats, 50 mg/kg PO, individual rat): 4380 ng/mL
Tmax ([1]; female, Sprague Dawley, rat, plasma, po, 50 mg/kg, Tmax, female rats, 50 mg/kg PO, GeoMean): 24 h
Tmax ([1]; female, Sprague Dawley, rat, plasma, po, 50 mg/kg, Tmax, female rats, 50 mg/kg PO, individual rat): 23.3 h
AUC% Extrap [1, 8]: 16.5%
Cmax/D [1, 8]: 61.3 ng/mL/mg/kg
AUC% Extrap [1, 9]: 24.4% and 9.55% and 19.3%
AUCinf [1, 9]: 364 µg·min/mL and 715 µg·min/mL
AUClast [1, 9]: 329 µg·min/mL and 577 µg·min/mL
CL/F [1, 9]: 27.5 mL/min/kg and 14.0 mL/min/kg
Cmax [1, 9]: 460 ng/mL and 715 ng/mL
Cmax/D [1, 9]: 70.2 ng/mL/mg/kg and 46.0 ng/mL/mg/kg and 71.5 ng/mL/mg/kg
T1/2 [1, 9]: 6.3 h and 9.0 h
Vz/F [1, 9]: 15.0 L/kg and 10.9 L/kg
AUC% Extrap [1, 10]: 79.5%
Cmax/D [1, 10]: 54.5 ng/mL/mg/kg
Tmax ([1]; male rats, 50 mg/kg PO, individual rat): 6 h
AUC% Extrap [1, 11]: 94.3% and 66.9%
AUClast [1, 11]: 4460 µg·min/mL and 3600 µg·min/mL
Cmax [1, 11]: 3430 ng/mL and 3160 ng/mL
Cmax/D [1, 11]: 37.4 ng/mL/mg/kg and 68.6 ng/mL/mg/kg and 63.2 ng/mL/mg/kg
Tmax [1, 11]: 6 h
Time of peak of PO concentration-time profiles ([1]; male rats, PO): 6 h
AUC(0-inf) [1, 12]: 9380 ng·h/mL
AUC(0-inf) [1, 13]: 11400 ng·h/mL
AUC(0-t) [1, 12]: 7700 ng·h/mL
AUC(0-t) [1, 13]: 8650 ng·h/mL
CL/F ([1]; male, Sprague Dawley, rat, plasma, po, 10 mg/kg, CL/F, male rats, 10 mg/kg PO, GeoMean): 17.8 mL/min/kg
CL/F ([1]; male, Sprague Dawley, rat, plasma, po, 10 mg/kg, CL/F, male rats, 10 mg/kg PO, individual rat): 14.6 mL/min/kg
Cmax ([1]; male, Sprague Dawley, rat, plasma, po, 10 mg/kg, Cmax, male rats, 10 mg/kg PO, GeoMean): 613 ng/mL
Cmax ([1]; male, Sprague Dawley, rat, plasma, po, 10 mg/kg, Cmax, male rats, 10 mg/kg PO, individual rat): 702 ng/mL
half-life ([1]; male, Sprague Dawley, rat, plasma, po, 10 mg/kg, 10 mg/kg PO, GeoMean): 8.22 h
half-life ([1]; male, Sprague Dawley, rat, plasma, po, 10 mg/kg, 10 mg/kg PO, individual rat): 9.8 h
Tmax ([1]; male, Sprague Dawley, rat, plasma, po, 10 mg/kg, Tmax, male rats, 10 mg/kg PO, GeoMean): 6 h
Tmax ([1]; male, Sprague Dawley, rat, plasma, po, 10 mg/kg, Tmax, male rats, 10 mg/kg PO, individual rat): 6 h
Vd/F [1, 12]: 12.6 L/kg
Vd/F [1, 13]: 12.4 L/kg
AUC(0-t) [1, 14]: 56200 ng·h/mL
AUC(0-t) [1, 15]: 39700 ng·h/mL
CL/F ([1]; male, Sprague Dawley, rat, plasma, po, 50 mg/kg, CL/F, male rats, 50 mg/kg PO, GeoMean): 1.71 mL/min/kg
Cmax ([1]; male, Sprague Dawley, rat, plasma, po, 50 mg/kg, Cmax, male rats, 50 mg/kg PO, GeoMean): 2730 ng/mL
Cmax ([1]; male, Sprague Dawley, rat, plasma, po, 50 mg/kg, Cmax, male rats, 50 mg/kg PO, individual rat): 1870 ng/mL
Tmax ([1]; male, Sprague Dawley, rat, plasma, po, 50 mg/kg, Tmax, male rats, 50 mg/kg PO, GeoMean): 9.52 h
Vd/F [1, 14]: 14.6 L/kg
Vd/F [1, 15]: 14.4 L/kg
Extrapolated percentage of AUC0-inf ([1]; rats, PO dosing, text (and beyond)): 17–82%
MTD at 2 weeks (Acute toxicity [2]): 50 mg/kg
Mortality (male Nude mice [3]; 100 mg/kg single intraperitoneal dose, 3 mice, 100 mg/kg): one mouse died in the 100 mg/kg group
Signs of toxicity (male Nude mice [3]; 25 and 50 mg/kg single intraperitoneal dose, two weeks): did not exhibit any signs of toxicity
MTD at 14 days [4]: 25 to 50 mg/kg
Mortality (male Nude mice [5]; 0.5 MTD group, five days a week for two weeks, day 7): Two mice died
Condition of other groups (male Nude mice [5]; chronic dosing 0.2 MTD and MTD groups, 14 days): looked healthy
NOAEL at 72 h (Acute toxicity [6]): > 300 mg/kg
Tolerability and mortality (male CD-1 mice; 100 mg/kg PO, observed 72 hrs): well tolerated, and no mortality was observed
Mortality (male CD-1 mice; 1000 mg/kg PO, 3 mice, 1000 mg/kg): two mice died on days 2 and the third mice died on day 3; also recorded: Two mice were in a moribund stage and found dead 36 hrs. post dose, the third mice died 72 hrs. post dose
Clinical signs (male CD-1 mice; 1000 mg/kg PO, after 24 hrs): piloerection, apathy (inactive) and hypothermia
Gross necropsy, organ toxicity (male CD-1 mice; all three dose groups (100, 300, 1000 mg/kg PO), postmortem): no evident organ toxicity
Signs of toxicity at necropsy (male CD-1 mice; low (100 mg/kg) and medium (300 mg/kg) dose PO, after 72 hrs): no signs of toxicity were observed
Host toxicity ([7]; CWR22Rv1 xenograft study): no apparent host toxicity
Suppression of tumor growth ([7]; CWR22Rv1 xenograft, 2 at 7.53-fold lower equimolar dose than Gal, p < 0.01): 84%
Efficacy compared with enzalutamide ([7]; CWR22Rv1 xenograft): more efficacious than enzalutamide
